In brackets after ≈: the same amount, converted by molar mass.
Tests used:
[1] = Partition coefficient of compound between n-octanol and PBS (pH7.4); assay type: physicochemical; conditions: octanol/water, pH 7.4
Method in brief: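 Shake-flask method using octanol and PBS pH 7.4, each pre-saturated with the other. Compound was shaken 2 h at 850 rpm, 25 °C, then the phases were separated by centrifugation and both layers diluted and analysed by LC-MS/MS. LogD = log(octanol AUC × relative dilution / buffer AUC).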

Schistosoma mansoni [2] = assay: Concentration required to kill 50% of 42 day old worms 5 days after drug treatment.; assay type: functional, organism-based; conditions: Puerto Rican, 120 h
Method in brief: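 Adult S. mansoni were perfused from CD1 mice 6 weeks post-infection and washed. They were cultured 3 pairs per well in 1 mL DMEM with 2 mM glutamine, penicillin/streptomycin and 10% FCS […] at 37 °C, 5% CO2. Viability of individual worms was scored on day 5 (120 h).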

Schistosoma mansoni [3] = assay: Concentration required to kill 50% of 21 day old worms 5 days after drug treatment.; assay type: functional, organism-based; conditions: Puerto Rican, 120 h
Method in brief: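 Juvenile S. mansoni (Puerto Rican strain) were perfused from CD1 mice 3 weeks post-infection and washed. They were cultured 6–8 per well in 200 µL DMEM with 2 mM glutamine, penicillin/streptomycin and 10% FCS at 37 °C, 5% CO2. Viability of individual worms was scored on day 5 after dosing (120 h).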

[4] = Concentration required to kill 50% MRC-5 cells as detected by Alamar blue staining; assay type: toxicity, cell-based, MRC5; conditions: homo sapiens, read-out: TC50 (the source's name)
[5] = Concentration required to kill 50% HepG2 cells as detected by MTT staining; assay type: toxicity, cell-based; conditions: homo sapiens, read-out: TC50 (the source's name)
[6] = Mean oral bioavailability in Swiss albino male mice at […] per compound (administered in a mixture of 5 compounds to 3 mice) assessed by LCMS/MS.; note: dose 2.5 mg/kg; assay type: ADME, organism-based; conditions: male, Swiss albino, mouse, in vivo, read-out: Bioavailability
[7] = Mean AUC inf in Swiss albino male mice at 1 mg/kg per compound (administered iv in a mixture of 5 compounds to 3 mice) assessed by LCMS/MS.; assay type: ADME, organism-based; conditions: mouse, in vivo; for AUC(0-inf): male, Swiss albino
Method in brief: (§1)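 Male Swiss albino mice (~30 g), 3 per experiment, mostly dosed as mixtures of 5 compounds iv via the lateral tail vein. Vehicle: 10% DMSO/90% 50 mM Na2HPO4 with 0.5% Tween-80. Blood sampled at 5, 15, 30 min and 1, 2, 4, 8, 24 h. Plasma stored at −20 °C and quantified by LC-MS after acetonitrile precipitation.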

[8] = Mean observed clearance in Swiss albino male mice at 1 mg/kg per compound (administered iv in a mixture of 5 compounds to 3 mice) assessed by LCMS/MS.; assay type: ADME, organism-based; conditions: mouse, in vivo; method in brief: as §1
[9] = Mean volume of distribution at steady state in Swiss albino male mice at 1 mg/kg per compound (administered iv in a mixture of 5 compounds to 3 mice) assessed by LCMS/MS.; assay type: ADME, organism-based; conditions: mouse, in vivo, read-out: Volume
Method in brief: (§2)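 Male Swiss albino mice (~30 g), 3 per experiment, mostly dosed as mixtures of 5 compounds iv via the lateral tail vein. Vehicle: 10% DMSO/90% 50 mM Na2HPO4 with 0.5% Tween-80. Plasma stored at −20 °C and quantified by LC-MS after acetonitrile precipitation.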

[10] = Mean half-life in Swiss albino male mice at 1 mg/kg per compound (administered iv in a mixture of 5 compounds to 3 mice) assessed by LCMS/MS.; assay type: ADME, organism-based; conditions: mouse, in vivo; method in brief: as §2
[11] = Mean plasma concentration at 24h in Swiss albino male mice at […] per compound (administered orally in a mixture of 5 compounds to 3 mice) assessed by LCMS/MS.; assay type: ADME, organism-based; conditions: mouse, po
[12] = Mean plasma concentration at 4h in Swiss albino male mice at […] per compound (administered orally in a mixture of 5 compounds to 3 mice) assessed by LCMS/MS.; assay type: ADME, organism-based; conditions: mouse, po
[13] = Mean time to peak plasma concentration in Swiss albino male mice at […] per compound (administered orally in a mixture of 5 compounds to 3 mice) assessed by LCMS/MS.; assay type: ADME, organism-based; conditions: mouse, po
[14] = Plasma protein binding determined at 10uM by LC-MS/MS.; assay type: ADME, cell-free; conditions: mouse
Method in brief: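 Equilibrium dialysis of plasma spiked at 10 µM (0.1% DMSO) against PBS pH 7.4, 6 h at 37 °C, duplicates. Both chambers analysed by LC-MS/MS after acetonitrile precipitation. % free = buffer/plasma area ratio; recovery also calculated.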

[15] = Percentage of parent compound remaining after incubation for 30 minutes with cyropreserved mouse hepatocytes at a concentration of 1uM compound and […], determined by LCMS; assay type: ADME, tissue-based, Hepatocyte; conditions: cryopreserved mouse hepatocytes, read-out: Stability
Method in brief: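 Compound was incubated at 1 µM final (2 µM working solution mixed 1:1 with hepatocyte suspension) in supplemented KHB pH 7.4. Conditions: 37 °C, 5% CO2, gentle mixing, duplicates. Reaction quenched with ice-cold acetonitrile containing standard; analysed by LC-MS/MS. % remaining = AUC at t / AUC at T0.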

[16] = Solubility at 25 degC of compound (diluted from DMSO) in PBS at pH 7.4 determined after 24h (1h sonication, 22h shaking, 1h sonication) by LCMS/MS; assay type: physicochemical
[17] = male, Swiss albino, read-out: Clearance (converted)

SMILES | Lipophilicity [1] | EC50 (Schistosoma mansoni [2]) [µM] | EC50 (Schistosoma mansoni [3]) [µM] | CC50 [4] [µM] | CC50 [5] [µM] | remaining at 0.5 h, 1 µM [15] [%] | solubility kinetic at 24 h [16] [µM] | other results
COc1cc(-c2cnc3cnc(-c4cccc(C(C)C)c4)cn23)ccc1O | 4.75 = | 1.41 | 1.63 | > 50 | 26 | – | – | –
COc1ccc(-c2cnc3cnc(-c4cccc(OC)c4)cn23)cc1 | – | 6.75 | 12.6 | > 49.9 | – | – | – | –
Oc1ccc(-c2cnc3ccc(-c4cccc(C(F)(F)F)c4)nn23)c(F)c1 | – | > 25 | > 25 | > 50 | – | – | – | –
COc1ccc(-c2c(C(F)(F)F)nc3cnc(-c4cccc(C(F)(F)C(F)(F)F)c4)cn23)cc1O | 4.65 = | 0.021 | < 0.0106 | – | > 11.1 | 75.3 | 1.05 (≈ 0.529 µg/mL) | bioavailability [6]: 9.77%; AUC [7]: 153 ng·h/mL; clearance [8]: 54.3 mL/min/kg; Vd [9]: 4.94 L/kg; half-life [10]: 127 min; concentration at 24 h [11]: 0.1 ng/mL; concentration at 4 h [12]: 8.54 ng/mL; Tmax [13]: 15 min; Binding [14]: 99.98%
COc1ccc(-c2nnc3ccc(-c4cccc(C(C)C)c4)cn23)cc1 | 4.71 = | – | 24.2 | 40.8 | – | – | – | –
CC(C)c1nc2cnc(-c3cccc(C(F)(F)F)c3)cn2c1-c1ccc(OP(=O)(O)O)cc1F | 0.075 = | < 0.0488 | 0.127 | – | 9.2 | 39.6 | 204 (≈ 101 µg/mL) | bioavailability [6]: 5.44%; AUC(0-inf) [7]: 131 ng·h/mL; clearance [8, 17]: 69 mL/min/kg; Vd [9]: 1.26 L/kg; half-life [10]: 31.7 min; concentration at 24 h [11]: 0.1 ng/mL; concentration at 4 h [12]: 5.46 ng/mL; Tmax [13]: 15 min; Binding [14]: 96.805%
COc1ccc(-c2cnc3cnc(-c4cccc(C(C)C)c4)cn23)cc1 | 5.36 = | 1.85 | 2.43 | 9.04 | – | – | – | –
COc1ccc(-c2c(C)nn3cnc(-c4cccc(C(F)(F)F)c4)cc23)cc1O | 3.73 = | – | 0.785 | – | – | 45.1 | 29.8 (≈ 11.9 µg/mL) | AUC(0-inf) [7]: 43.2 ng·h/mL; clearance [8, 17]: 195 mL/min/kg; Vd [9]: 3.18 L/kg; half-life [10]: 14.4 min; concentration at 24 h [11]: 0.1 ng/mL; concentration at 4 h [12]: 0.1 ng/mL; Binding [14]: 99.935%
Cc1nc2cnc(-c3cccc(C(F)(F)F)c3)cn2c1-c1ccc(O)cc1F | – | 0.29 | < 0.614 | 18.7 | – | 31.5 | 3.49 (≈ 1.35 µg/mL) | –
COc1ccc(-c2cnc3cnc(-c4cccc(Cl)c4)cn23)cc1 | – | 12.2 | 13.1 | > 50 | – | – | – | –
COc1ccc(-c2cnc3ccc(-c4cccc(C(C)C)c4)nn23)cc1O | – | 5.59 | 8.26 | 11.3 | 9.24 | – | – | –
CC(C)Oc1cccc(-c2cn3c(-c4ccnc(C(F)(F)F)c4)cnc3cn2)c1 | – | > 25 | > 25 | > 49.2 | – | – | – | –
COc1ccc(-c2cnc3cnc(-c4cccc(OC(C)C)c4)cn23)c(OC)c1 | – | 12.7 | 12.5 | > 48.9 | – | – | – | –
COc1ccc(-c2c(C(C)C)nc3cnc(-c4cccc(C(F)(F)F)c4)cn23)cc1OP(=O)(O)O | 0.09 = | – | 0.241 | – | 19.2 | 51.1 | 209 (≈ 106 µg/mL) | AUC(0-inf) [7]: 25 ng·h/mL; clearance [8, 17]: 345 mL/min/kg; Vd [9]: 4.06 L/kg; half-life [10]: 22.6 min; concentration at 24 h [11]: 0.1 ng/mL; concentration at 4 h [12]: 0.1 ng/mL; Binding [14]: 96.79%
COc1ccc(-c2nnc3ccc(-c4cccc5c4OCC5)cn23)cc1OC | – | – | 24.8 | 27.6 | – | – | – | –
